Among the data in ChEMBL document CHEMBL1121887, “A new nontricyclic antidepressant agent. Synthesis and activity of N-[trans-2-(dimethylamino)cyclopentyl]-N-(3,4-dichlorophenyl)propanamide and related compounds” (1981) are ED50 values, retold here.

Type in all cases: functional
For experiment [1], the species on record is Mus musculus. Put plainly: Antidepressant activity using yohimbine potentiation test in mice.
The species entered for experiment [2] is Mus musculus. Kind of experiment: Antidepressant activity using oxotremorine antagonism test in mice.
Experiment [3] is filed under the species Mus musculus. Kind of experiment: Antidepressant activity using apomorphine potentiation test in mice. The gist of the method: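 Male CF-1 mice in groups of four got test compound i.p. (50 and 25 mg/kg) in 0.25% aqueous methylcellulose. 1 h later they got apomorphine 10 mg/kg s.c. and were watched 30 min for stereotyped gnawing and licking, each positive. If ≥3 were positive, the test was repeated at 0.3 log lower doses until ≤1 responded. ED50 and 95% CI by Spearman–Karber.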

As for `CCC(=O)N(c1ccccc1Cl)C1CCCC1N(C)C` (stereo unspecified), the ED50 in experiment [1] (Mus musculus, read-out: ED50) is 6 mg/kg; in experiment [2] (Mus musculus, read-out: ED50), 2 mg/kg; in experiment [3] (Mus musculus, read-out: ED50), more than 50 mg/kg.
For `CCC(=O)N(c1ccc(Cl)c(Cl)c1)C1CCCC1N(C)CCN(C)C` (stereo unspecified), in that order: 0.8 mg/kg, 5 mg/kg and 20 mg/kg.
For the compound `CCC(=O)N(c1ccc(Cl)c(Cl)c1)C1CCCC1N(C)CCCN(C)C` (stereo unspecified), the ED50 amounted to 4 mg/kg in experiment [1] (Mus musculus, read-out: ED50); 10 mg/kg in experiment [2] (Mus musculus, read-out: ED50); 30 mg/kg in experiment [3] (Mus musculus, read-out: ED50).
The corresponding values for `CCC(=O)N(c1cc(Cl)c(Cl)c(Cl)c1)C1CCCC1N(C)C` (stereo unspecified) are 4 mg/kg, 40 mg/kg and 40 mg/kg.
In the case of `CCC(=O)N(c1cc(Cl)cc(Cl)c1)C1CCCC1N(C)C` (stereo unspecified), the ED50 in experiment [1] (Mus musculus, read-out: ED50) came to 0.9 mg/kg; in experiment [2] (Mus musculus, read-out: ED50) it was 5 mg/kg; in experiment [3] (Mus musculus, read-out: ED50), 30 mg/kg.
The corresponding values for `CCC(=O)N(c1ccc(C)c(Cl)c1)C1CCCC1N(C)C` (stereo unspecified) are 1 mg/kg, 0.6 mg/kg and 2 mg/kg.
For `CCC(=O)N(c1ccc(OC)cc1)C1CCCCC1N(C)C` (stereo unspecified), in that order: more than 50 mg/kg, more than 50 mg/kg and more than 50 mg/kg.
Consider `CN(C)C1CCCC1N(C=O)c1ccccc1` (stereo unspecified), for which the ED50 in experiment [1] (Mus musculus, read-out: ED50) is 40 mg/kg; in experiment [2] (Mus musculus, read-out: ED50) it was more than 50 mg/kg.
For `CCC(=O)N(c1cccc(Br)c1)C1CCCC1N(C)C` (stereo unspecified), the 50% effective dose (ED50) was determined as 0.1 mg/kg in experiment [1] (Mus musculus, read-out: ED50); 0.1 mg/kg in experiment [2] (Mus musculus, read-out: ED50); 2 mg/kg in experiment [3] (Mus musculus, read-out: ED50).
Turning to `CCC(=O)N(c1ccc(Cl)c(C)c1)C1CCCC1N(C)C` (stereo unspecified), the ED50 in experiment [1] (Mus musculus, read-out: ED50) stood at 2 mg/kg; in experiment [2] (Mus musculus, read-out: ED50), 2 mg/kg; in experiment [3] (Mus musculus, read-out: ED50), 10 mg/kg.
Take `CCC(=O)N(c1ccc(Cl)cc1)C1CCCCC1N(C)C` (stereo unspecified): the ED50 is 35 mg/kg in experiment [1] (Mus musculus, read-out: ED50); 17 mg/kg in experiment [2] (Mus musculus, read-out: ED50); 14 mg/kg in experiment [3] (Mus musculus, read-out: ED50).
As for `CCC(=O)N(c1ccc(Br)cc1)C1CCCC1N(C)C` (stereo unspecified), the ED50 in experiment [1] (Mus musculus, read-out: ED50) was 2 mg/kg; in experiment [2] (Mus musculus, read-out: ED50), 3 mg/kg; in experiment [3] (Mus musculus, read-out: ED50), more than 50 mg/kg.
The corresponding values for `CN(C)C1CCCC1N(C=O)c1ccc(Cl)c(Cl)c1` (stereo unspecified) are 9 mg/kg, 40 mg/kg and more than 50 mg/kg.
The corresponding values for `CCC(=O)N(c1ccc(OC)c(OC)c1)C1CCCC1N(C)C` (stereo unspecified) are 9 mg/kg, 10 mg/kg and 10 mg/kg.
Regarding `CCC(=O)N(c1ccccc1)C1CCCCC1N(C)C` (stereo unspecified), the median effective dose (ED50) in experiment [1] (Mus musculus, read-out: ED50) is more than 50 mg/kg; in experiment [2] (Mus musculus, read-out: ED50), more than 50 mg/kg; in experiment [3] (Mus musculus, read-out: ED50) it was more than 50 mg/kg.
As to `CCC(=O)N(c1ccc(Cl)c(Cl)c1)C1CCCC1N(CC)CC` (stereo unspecified), the ED50 in experiment [1] (Mus musculus, read-out: ED50) turned out to be 0.1 mg/kg; in experiment [2] (Mus musculus, read-out: ED50) it was 0.03 mg/kg; in experiment [3] (Mus musculus, read-out: ED50), 0.3 mg/kg.
As for `CCC(=O)N(c1ccc(Cl)c(Cl)c1)C1CCCC1O` (stereo unspecified), the ED50 in experiment [1] (Mus musculus, read-out: ED50) turned out to be 0.4 mg/kg; in experiment [2] (Mus musculus, read-out: ED50), 9 mg/kg; in experiment [3] (Mus musculus, read-out: ED50), 20 mg/kg.
The corresponding values for `CCC(=O)N(c1ccc(C)cc1)C1CCCCC1N(C)C` (stereo unspecified) are more than 50 mg/kg, more than 50 mg/kg and more than 50 mg/kg.
Regarding `CN(C)C1CCCC1N(C(=O)c1cccs1)c1ccc(Cl)c(Cl)c1` (stereo unspecified), the ED50 in experiment [1] (Mus musculus, read-out: ED50) was 20 mg/kg; in experiment [2] (Mus musculus, read-out: ED50), 10 mg/kg; in experiment [3] (Mus musculus, read-out: ED50), more than 50 mg/kg.
As for `CCC(=O)N(c1ccc(Cl)c(Cl)c1)C1CCCC1N` (stereo unspecified), the ED50 in experiment [1] (Mus musculus, read-out: ED50) is 0.02 mg/kg; in experiment [2] (Mus musculus, read-out: ED50), 0.8 mg/kg.
On to `CCC(=O)N(c1cccc(F)c1)C1CCCC1N(C)C` (stereo unspecified), for which the ED50 worked out at 0.4 mg/kg in experiment [1] (Mus musculus, read-out: ED50); 0.6 mg/kg in experiment [2] (Mus musculus, read-out: ED50); 5 mg/kg in experiment [3] (Mus musculus, read-out: ED50).
For `CCC(=O)N(c1ccc(Cl)c(Cl)c1)C1CCCC1N(C)Cc1ccccc1` (stereo unspecified), the ED50 in experiment [1] (Mus musculus, read-out: ED50) was 0.2 mg/kg; in experiment [2] (Mus musculus, read-out: ED50) it was 40 mg/kg; in experiment [3] (Mus musculus, read-out: ED50), more than 50 mg/kg.
Consider `CCC(=O)N(c1ccc(Cl)c(Cl)c1)C1CCCC1NC` (stereo unspecified), for which the ED50 in experiment [1] (Mus musculus, read-out: ED50) amounted to 0.4 mg/kg; in experiment [2] (Mus musculus, read-out: ED50), 0.3 mg/kg.
Take `CCC(=O)N(c1ccc(F)c(Cl)c1)C1CCCC1N(C)C` (stereo unspecified): the ED50 stood at 0.2 mg/kg in experiment [1] (Mus musculus, read-out: ED50); 2 mg/kg in experiment [2] (Mus musculus, read-out: ED50); 0.7 mg/kg in experiment [3] (Mus musculus, read-out: ED50).
The corresponding values for `CCC(=O)N(c1ccc(Cl)c(Cl)c1)C1CCCC1N1CCCC1` (stereo unspecified) are 0.6 mg/kg, 2 mg/kg and 3 mg/kg.
With `C=CCN(C)C1CCCC1N(C(=O)CC)c1ccc(Cl)c(Cl)c1` (stereo unspecified), the ED50 in experiment [1] (Mus musculus, read-out: ED50) is 0.2 mg/kg; in experiment [2] (Mus musculus, read-out: ED50) it was 0.2 mg/kg; in experiment [3] (Mus musculus, read-out: ED50) it was 6 mg/kg.
For the compound `CCCC(=O)N(c1ccc(Cl)c(Cl)c1)C1CCCC1N(C)C` (stereo unspecified), the ED50 in experiment [1] (Mus musculus, read-out: ED50) came out at 2 mg/kg; in experiment [2] (Mus musculus, read-out: ED50), 7 mg/kg; in experiment [3] (Mus musculus, read-out: ED50), 0.9 mg/kg.
For `CCC(=O)N(c1cccc(C)c1)C1CCCCC1N(C)C` (stereo unspecified), in that order: more than 50 mg/kg, 15 mg/kg and more than 50 mg/kg.
With `CCC(=O)N(c1ccccc1)C1CCCC1N(C)C` (cis isomer), the ED50 in experiment [1] was 10 mg/kg; in experiment [2], more than 50 mg/kg; in experiment [3] it was more than 50 mg/kg.
As to `CCC(=O)N(c1ccc(OC)cc1)C1CCCC1N(C)C` (stereo in doubt; 20), the ED50 in experiment [1] was 30 mg/kg; in experiment [2], 20 mg/kg.

By ED50 is commonly meant the midpoint of the dose-response relation.
